Mdm2 ligase inh: inhibitors of human Mdm2 E3 ubiquitin ligase; Q00987; cell-based MDM2 ubiquitination luciferase reporter, 2 h; 0 = plate control, 100 = twice control, blank-subtracted; signal enhancement, % at 5 µM; hit rate 0.11% among 210,000; AID 1230;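 active = signal enhancement of 30% or more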;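 note: luminescence tracks abundance of the self-degrading MDM2-luciferase fusion protein; higher signal means inhibition of MDM2 E3 ligase activity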
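Buffer or medium: Cells held in DMEM | Assay system: Stable mammalian line carrying autodegrading MDM2–luciferase fusion reporter | Quantity: 2000 cells/well | Times: 4 h settle plus 2 h compound, 37 °C | Doses: One concentration, 5 µM, with 0.2% DMSO | Technique: Luminescence with SteadyLite reagent, 15 min at room temperature | Benchmarks: Plate controls and plate blanks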
NF-kB neuron act: compounds increasing NF-kB expression in human neuronal cells; NF-kB reporter expression; active compounds read high; fold change at 12.5 µM; hit rate 1.6% among 190,000; AID 1239; in the data active = fold change above about 3.3
PERK inh: blocks human PERK kinase; Q9NZJ5; CHO PERK-DD fusion, SEAP luminescence translation reporter; inhibition, % at 5.6 µM; hit rate 0.17% among 220,000;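 active = inhibition above the mean inhibition of all tested compounds plus 3 SD, set separately per screening campaign, cut at about 2.9% in these data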;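 note: PERK kinase domain activated by AP20187 dimerizer at 100 nM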
APP 5'UTR act: activates APP 5'UTR luciferase reporter. SH-SY5Y APP 5'UTR luciferase reporter, luminescence; zero percent = DMSO vehicle wells. hit rate 1% among 190,000. activation, % at 2 µM. AID 1276;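 active = activation above a set limit, based on mean plus 3 SD of controls, cut at about 140% in these data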
AHR act: activates the human aryl hydrocarbon receptor; AHR-responsive luciferase reporter cells, luminescence; activation, % at 5 µM; hit rate 2.5% among 320,000; in the data active = activation above about 47%
STAT1 activator: increases IFN-gamma driven STAT1 reporter signal; NIH 3T3 STAT1-luciferase reporter, luminescence; 100% = IFN-gamma alone, no compound; activation (% of control), % at 5.5 µM; hit rate 2.6% among 200,000;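 active = activation above the screen-wide mean activation plus 3 SD, cut at about 130% in these data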
Of the large screens only hits and unclear results are named; the others gave an inactive call. Only some compounds are listed: those with a hit (about 4.5% of all), similar ones and a draw of the others.

NC(=O)c1ccccc1N/C=C/C(=O)c1cccs1	NF-kB neuron act 5.4, STAT1 activator 138 (no result: APP 5'UTR act)
COc1ccc(CCNC(=O)CSc2nc(=O)[nH]c3c2CCC3)cc1OC	none (no result: Mdm2 ligase inh, NF-kB neuron act, PERK inh, APP 5'UTR act, STAT1 activator)
CCOc1ccc(S(=O)(=O)N2CCOCC2)cc1NS(=O)(=O)c1ccc(OC)c([N+](=O)[O-])c1	none (no result: Mdm2 ligase inh, NF-kB neuron act, PERK inh, APP 5'UTR act, STAT1 activator)
COc1ccc2oc(C(=O)NC(C)(C)C)c(C)c2c1	STAT1 activator 146
O=C1/C(=C/c2ccc(O)cc2)CCc2ccc([N+](=O)[O-])cc21	none
COc1ccc2oc(C(=O)NNC(=O)c3ccc(F)cc3)c(C)c2c1	none (no result: Mdm2 ligase inh, NF-kB neuron act, PERK inh, APP 5'UTR act, STAT1 activator)
O=C(CSc1nnc2c3ccccc3c3ccccc3c2n1)Nc1ccccc1	AHR act 47
O=C(CSc1nnc2ccc(-c3cccnc3)nn12)Nc1ccc(F)cc1	AHR act 61 (no result: Mdm2 ligase inh, NF-kB neuron act, PERK inh, APP 5'UTR act, STAT1 activator)
Cc1cccc(/C=N/Nc2nncc3ccccc23)c1	APP 5'UTR act 207.9
CCOC(=O)C1CCCN(c2cc(=O)n(-c3ccccc3Cl)c(=O)[nH]2)C1 (stereo not drawn)	PERK inh 3.3
CN(C)CCCN(CCCN(C)C)C(=S)Nc1ccc(S(=O)(=O)N2CCOCC2)cc1	none (no result: NF-kB neuron act, APP 5'UTR act, STAT1 activator)
O=C1C(Cl)=C(NCCCO)C(=O)c2ccccc21	none
Cc1ccc(NC(=O)Nc2cc(C)on2)cc1	STAT1 activator 130
CN(C(=O)C1CCCCC1)C1(C)CCS(=O)(=O)C1 (stereo not drawn)	none (no result: Mdm2 ligase inh, NF-kB neuron act, PERK inh, APP 5'UTR act, STAT1 activator)
Cc1cc(NC(=O)Nc2cccc(C)c2C)no1	AHR act 52
COC(=O)c1ccc(OCC(O)CN2CCN(CC(O)COc3ccc(C(=O)OC)cc3)CC2)cc1 (stereo not drawn)	none (no result: Mdm2 ligase inh, NF-kB neuron act, PERK inh, APP 5'UTR act, STAT1 activator)
Cc1cccc(CSc2cccc3cccnc23)c1	STAT1 activator 145.9
O=C1C(SCCO)=C(SCCO)C(=O)c2ccccc21	AHR act 58 (no result: Mdm2 ligase inh, NF-kB neuron act, PERK inh, APP 5'UTR act, STAT1 activator)
Cc1cccc(C)c1NC(=O)c1c[nH]c2ccccc12	AHR act 54.9 (no result: Mdm2 ligase inh, NF-kB neuron act, PERK inh, APP 5'UTR act, STAT1 activator)
COc1ccccc1CCNC(=O)c1cc(-c2ccccn2)nc2ccc(Br)cc12	none
COc1ccc(/C=C/C(=O)OCC(=O)NCc2ccccc2Cl)cc1OC	none (no result: Mdm2 ligase inh, NF-kB neuron act, PERK inh, APP 5'UTR act, STAT1 activator)
COc1ccccc1/C=C\C=N\NC(=O)CCn1nnc2ccccc21	AHR act 74.1
C#CCOCCOCCOCCNc1nc(N2CCN(C(=O)[C@H](CCC(=O)O)n3cc(C(N)CC(C)C)nn3)CC2)nc(N2CCN(C(=O)[C@H](CCC(=O)O)n3cc(C(N)CC(C)C)nn3)CC2)n1 (stereo partly drawn)	none (no result: Mdm2 ligase inh)
CCn1c(=O)c(C(=O)NNC(=O)c2ccccc2Cl)c(O)c2ccccc21	none (no result: Mdm2 ligase inh, NF-kB neuron act, PERK inh, APP 5'UTR act, STAT1 activator)
Cc1cc(Cl)n2c(nc3cc(F)c(F)cc32)c1C#N	STAT1 activator 131 (no result: AHR act)
COC(=O)c1ccc(OCCOc2ccc(C(=O)OC)cc2)cc1	PERK inh 3.5
COc1ccc2c(c1OC)C(=O)N(c1ccccn1)C2	AHR act 52.1, STAT1 activator 148.9
Cn1c(CNc2ccccc2O)nc2ccccc21	AHR act 76
COc1ccc(NC(=O)Nc2nnc(-c3ccncc3)s2)cc1	none
Cn1ccsc1=NC(=O)c1cccc(OC(F)F)c1	none (no result: Mdm2 ligase inh, NF-kB neuron act, PERK inh, APP 5'UTR act, STAT1 activator)
N#Cc1ccc(OCC(=O)N/N=C(\CCC(=O)O)c2cccs2)cc1	none
O=C(Nc1ccc2c(c1)OCCO2)c1oc2ccccc2c1NC(=O)C1CC1	none
O=C(NCc1cccs1)C1CCC(=O)N(Cc2cccc(C(F)(F)F)c2)C1 (stereo not drawn)	none (no result: Mdm2 ligase inh, NF-kB neuron act, PERK inh, APP 5'UTR act, STAT1 activator)
Cc1ccc(NC(=O)c2cc([N+](=O)[O-])ccc2NCc2cccnc2)cc1Cl	AHR act 51
COc1ccc(S(=O)(=O)NCC(c2cccnc2)N2CCN(Cc3ccccc3)CC2)cc1C (stereo not drawn)	none (no result: Mdm2 ligase inh, NF-kB neuron act, PERK inh, APP 5'UTR act, STAT1 activator)
COc1ccc(-c2cnnc(N/N=C/c3c(C)nn(-c4ccccc4)c3Cl)n2)cc1	none
CCOc1ccccc1N(CC(=O)Nc1ccc2c(c1)OCCO2)S(C)(=O)=O	none
COC(=O)/N=C/c1c(NCc2ccccc2)nc2c(C)cccn2c1=O	none
CCn1c(=O)c(C(=O)NCc2ccccc2)c(O)c2ccccc21	none (no result: Mdm2 ligase inh, NF-kB neuron act, PERK inh, APP 5'UTR act, STAT1 activator)
NC(=O)c1cc([N+](=O)[O-])c(Cl)cc1NCc1cccnc1	AHR act 58 (no result: Mdm2 ligase inh, NF-kB neuron act, PERK inh, APP 5'UTR act, STAT1 activator)
COc1ccc(-c2csc(NC(=O)CSc3n[nH]c(N)n3)n2)cc1	AHR act 49.3
Cc1cccc(OC2CCN(Cc3nc(CC4CC4)no3)CC2)c1	PERK inh 3.0
COc1ccccc1NC(=O)CNC(=O)c1ccc(Br)o1	none (no result: Mdm2 ligase inh, NF-kB neuron act, PERK inh, APP 5'UTR act, STAT1 activator)
NC(=O)c1ccccc1NC(=O)/C=C/c1cccc(Cl)c1	STAT1 activator 131
COc1ccc2cc3cc(C(=O)NCCCN4CCc5ccccc5C4)sc3nc2c1	NF-kB neuron act 3.7, STAT1 activator 135
Cc1ccccc1-c1nc2cc(Cl)ccc2c(=O)o1	none (no result: Mdm2 ligase inh, NF-kB neuron act, PERK inh, APP 5'UTR act, STAT1 activator)
CCn1c(=O)c(C(=O)NCc2cccnc2)c(O)c2ccccc21	AHR act 56

High-throughput results from PubChem.
